{"source": "paper PMC10646973", "about": "(Biochemistry, 2023)", "key": {"[1]": {"tested_on": "protein arginine and protein lysine methyltransferases (PRMTs and PKMTs) in HT-29 colorectal cells", "test": "Protein methylation marks", "type": "cell-based", "conditions": "HT-29 cells, 6 days, positive control", "how_it_was_run": "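HT-29 colorectal cells were exposed to the test compound for 6 days. Soluble protein was then extracted and immunoblotted for symmetric dimethylarginine, asymmetric dimethylarginine and trimethyl-lysine marks. The SDMA positive control was a PRMT5-specific inhibitor, and the ADMA positive control was a type I PRMT (PRMT1/4) inhibitor.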"}, "PNMT": {"tested_on": "PNMT", "conditions": "read-out: apparent IC50; cited from earlier work"}}}
{"smiles": "CC(C)Oc1ccc(-c2c[nH]cc2CN(C)CCN)cc1", "note": "[MS023, reference compound]", "values": [{"measurement": "ADMA (Western blot)", "setting": "[1]", "value": "no evidence of ADMA"}]}
{"smiles": "CC(=O)N1CCC(Nc2cc(C(=O)NC[C@H](O)CN3CCc4ccccc4C3)ncn2)CC1", "note": "[GSK3326595, reference compound]", "values": [{"measurement": "SDMA (Western blot)", "setting": "[1]", "value": "no band corresponding to SDMA"}]}
{"smiles": "NC(=O)c1cccc(C#CCN(CC[C@H](N)C(=O)O)C[C@H]2O[C@@H](n3cnc4c(N)ncnc43)[C@H](O)[C@@H]2O)c1", "note": "[LL320]", "values": [{"measurement": "IC50", "setting": "PNMT", "value": "> 100", "unit": "µM"}]}
